From ChEMBL document CHEMBL1921692 (J Med Chem, 2011)
In brackets after ≈: the same amount, converted by molar mass. Activity calls are given as the source filed them.

Tests used:
[1] = biological target: T1, Growth hormone secretagogue receptor type 1 (Homo sapiens, UniProt Q92847); test: Displacement of [125I-His9]-ghrelin from human GRLN receptor by radioligand binding assay
How it was run: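 Competitive binding on isolated membranes expressing GRLN, with 125I-His-9 octanoylated ghrelin as radioligand.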

[2] = biological target: T1, Growth hormone secretagogue receptor type 1; test: Agonist activity at human GRLN receptor expressed in HEK293 cells assessed as calcium binding by Ca2+ bioluminescence aequorin assay; format: functional, cell-based
How it was run: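 HEK-293 cells expressing human GRLN. Ca2+ bioluminescence read out by aequorin. Duplicate samples, maximum tolerated interassay variability ±10%. Full agonism defined as maximal response >70% of that of octanoylated human ghrelin.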

[3] = Dissociation constant, pKa of the compound; format: physicochemical
[4] = Elimination half life in Sprague-Dawley rat at 2 m/kg, iv; format: ADME, organism-based; conditions: in vivo, read-out: beta t1/2
[5] = Permeability across mucosal to serosal side in human Caco2 cells; format: ADME, cell-based; conditions: Caco-2, read-out: permeability
Rattus norvegicus [6] = test: Induction of gastric emptying in overnight-fasted po dosed Wistar rat administered 30 mins prior methylcellulose meal by […] analysis; format: functional, organism-based; conditions: Stomach
[7] = Permeability across serosal to mucosal side human Caco2 cells; format: ADME, cell-based; conditions: Caco-2, read-out: permeability
[8] = Volume of distribution at steady state in Sprague-Dawley rat at 2 m/kg, iv; format: ADME, organism-based; conditions: in vivo, read-out: Vdss
[9] = Cmax in Sprague-Dawley rat at 8 mg/kg, po; format: ADME, organism-based; design: dose 8 mg/kg, route oral; conditions: in vivo
How it was run: (§1)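 Male Sprague−Dawley rats (250 ± 20 g), 3 per compound in a single experiment, gavage 8 mg/kg in physiological saline. Blood taken at 12 time points over 6 h into K3EDTA tubes. Plasma stored at −20 °C, assayed by LC-MS/MS, noncompartmental analysis.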

[10] = Oral bioavailability in Sprague-Dawley rat at 8 mg/kg; conditions: in vivo
[11] = Drug metabolism in rat liver microsomes after 15 mins; format: ADME, Microsome; conditions: read-out: Drug metabolism
[12] = AUC (0 to infinity) in Sprague-Dawley rat at 8 mg/kg, po; format: ADME, organism-based; design: time infinity, dose 8 mg/kg, route oral; conditions: plasma; how it was run: as §1
Rattus norvegicus [13] = test: Induction of gastric emptying in overnight-fasted iv dosed Wistar rat measured after 15 mins by […] analysis; format: functional, organism-based, Stomach
How it was run: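 Overnight-fasted male Wistar rats (200 ± 20 g), N = 5 per point. Compound given IV in 9% 2-hydroxypropyl-β-cyclodextrin together with an oral 2% methylcellulose meal containing 0.05% phenol red (2 mL). Sacrifice 15 min later; phenol red left in stomach read at 560 nm. […] Metoclopramide positive control at 10 mg/kg IV.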

[14] = Half life in human liver microsomes; format: ADME, Microsome
[15] = Clearance in Sprague-Dawley rat at 2 m/kg, iv; format: ADME, organism-based; conditions: in vivo
[16] = Aqueous solubility of the compound; format: physicochemical
[17] = biological target: T1, Growth hormone secretagogue receptor type 1; test: Partial agonist activity at GRLN receptor at 3 uM by aequorin assay; format: functional
How it was run: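 Aequorin Ca2+ bioluminescence in HEK-293 cells expressing human GRLN. Response at a 3 μM test concentration expressed relative to the maximal response to octanoylated human ghrelin.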

T1 sequence (Q92847 whole entry): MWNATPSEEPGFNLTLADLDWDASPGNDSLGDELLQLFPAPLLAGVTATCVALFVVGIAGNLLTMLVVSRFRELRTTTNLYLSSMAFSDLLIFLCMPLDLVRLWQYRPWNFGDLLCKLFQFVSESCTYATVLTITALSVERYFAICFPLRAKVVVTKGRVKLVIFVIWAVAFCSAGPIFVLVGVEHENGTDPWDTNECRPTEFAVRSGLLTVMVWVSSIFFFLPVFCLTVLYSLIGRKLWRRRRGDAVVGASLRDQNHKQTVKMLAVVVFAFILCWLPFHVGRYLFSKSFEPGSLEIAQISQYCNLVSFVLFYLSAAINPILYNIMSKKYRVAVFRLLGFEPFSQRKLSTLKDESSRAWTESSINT

| Compound | Ki [1] [nM] | EC50 [2] [nM] | other results |
| --- | --- | --- | --- |
| CN1CC(=O)N[C@H](Cc2ccccc2)C(=O)NCCCc2ccccc2OCCN[C@@H](Cc2ccccc2)C1=O | 670 |  |  |
| CCC[C@@H]1NCCOc2ccccc2CCCNC(=O)[C@@H](Cc2ccc(O)cc2)NC(=O)CN(C)C1=O | 120 | 39 |  |
| CC1COc2ccccc2CCCNC(=O)[C@@H](Cc2ccc(F)cc2)NC(=O)[C@@H](C)N(C)C(=O)[C@H](C2CC2)N1 (mixture of isomers) | 9 | 760 |  |
| CCC[C@H]1NCCOc2ccccc2CCCNC(=O)[C@@H](Cc2ccccc2)NC(=O)CN(C)C1=O | 1200 |  |  |
| CC[C@H](C)[C@@H]1NCCCCCCCCNC(=O)[C@@H](Cc2ccccc2)NC(=O)[C@@H](C)N(C)C1=O | 1500 |  |  |
| CC(C)C[C@@H]1NCCOc2ccccc2CCCNC(=O)[C@@H](Cc2ccccc2)NC(=O)[C@@H](C)N(C)C1=O | 25 |  |  |
| CCC[C@@H]1NCCOc2ccccc2CCCNC(=O)[C@@H](Cc2ccccc2)NC(=O)[C@@H](C)NC1=O | 500 |  |  |
| C[C@@H]1C(=O)N[C@H](Cc2ccccc2)C(=O)NCCCc2ccccc2OCCN[C@@H](C2CC2)C(=O)N1C | 4.4 | 23 | pKa [3]: 6.72 |
| CC[C@H](C)[C@@H]1NCCOc2ccccc2CCCNC(=O)[C@@H](Cc2ccc(Cl)cc2)NC(=O)[C@@H](C)N(C)C1=O | 0.35 | 20 | half-life [4]: 33 min; Papp A→B [5]: 14 ×10⁻⁶ cm/s; Activity (Rattus norvegicus [6]): inactive; Papp B→A [7]: 15 ×10⁻⁶ cm/s; Vd [8]: 3.2 L/kg; Cmax [9]: 60 nM; bioavailability [10]: 3%; metabolised at […] [11]: 86%; AUC(0-inf) [12]: 0.0585 µM·h; EC50 (Rattus norvegicus [13]): 0.39 mg/kg; half-life [14]: 5 min |
| C[C@@H]1CN[C@@H](C2CC2)C(=O)N(C)[C@H](C)C(=O)N[C@H](Cc2ccc(Cl)cc2)C(=O)NCCCc2ccccc2O1 | 15 | 18 | half-life [4]: 41 min; clearance [15]: 24 mL/min/kg; Vd [8]: 1.4 L/kg; Cmax [9]: 670 nM; bioavailability [10]: 22%; AUC(0-inf) [12]: 1.23 µM·h; EC50 (Rattus norvegicus [13]): 0.84 mg/kg |
| CC[C@H](C)[C@@H]1NCCOc2ccccc2CCNC(=O)[C@@H](Cc2ccccc2)NC(=O)[C@@H](C)N(C)C1=O | 210 | 530 |  |
| C[C@@H]1C(=O)N[C@H](Cc2ccc(F)cc2)C(=O)NCCCc2cc(F)ccc2OCCN[C@@H](C2CC2)C(=O)N1C | 58 |  |  |
| C[C@@H]1C(=O)N[C@H](Cc2ccc(F)cc2)C(=O)NCCCc2cccc3c2O[C@H](CC3)CN[C@@H](C2CC2)C(=O)N1C | 0.9 | 85 | half-life [4]: 59 min; clearance [15]: 13 mL/min/kg; Vd [8]: 1.1 L/kg |
| C[C@@H]1C(=O)N[C@H](Cc2ccc(F)cc2)C(=O)NCCCc2cccc3c2O[C@@H](CC3)CN[C@@H](C2CC2)C(=O)N1C | 19 |  |  |
| CCC[C@@H]1NCCOc2ccccc2CCCNC(=O)[C@@H](Cc2ccccc2)NC(=O)CN(C)C1=O | 68 |  |  |
| CC(C)[C@@H]1NC[C@@H](C)Oc2ccccc2CCCNC(=O)[C@@H](Cc2ccc(F)cc2)NC(=O)[C@@H](C)N(C)C1=O | 104 |  | half-life [4]: 34 min; clearance [15]: 40 mL/min/kg; Vd [8]: 2 L/kg |
| CCC[C@@H]1NC[C@@H](C)Oc2ccccc2CCCNC(=O)[C@@H](Cc2ccc(F)cc2)NC(=O)[C@@H](C)N(C)C1=O | 34 |  | half-life [4]: 29 min; clearance [15]: 41 mL/min/kg; Vd [8]: 1.7 L/kg; solubility [16]: 100 µg/mL (≈ 185 µM) |
| CC[C@H](C)[C@@H]1NCCCc2ccccc2CCCNC(=O)[C@@H](Cc2ccccc2)NC(=O)[C@@H](C)N(C)C1=O | 81 |  |  |
| C[C@@H]1C(=O)N[C@H](Cc2cccc(F)c2)C(=O)NCCCc2ccccc2OCCN[C@@H](C2CC2)C(=O)N1C | 21 |  |  |
| CC[C@H](C)[C@@H]1NC[C@@H](C)Oc2ccccc2CCCNC(=O)[C@@H](Cc2ccccc2)NC(=O)[C@@H](C(C)C)NC1=O | 380 |  |  |
| CCC[C@@H]1NCCOc2ccccc2CCCNC(=O)[C@@H](Cc2ccccc2)NC(=O)[C@@H](C)N(C)C1=O | 16 | 40 | pKa [3]: 6.45 |
| C[C@@H]1C(=O)N[C@H](Cc2ccc(F)cc2)C(=O)NCCCc2ccccc2OCCN[C@@H](C2CC2)C(=O)N1C | 7.3 |  | half-life [4]: 14 min; clearance [15]: 72 mL/min/kg; Vd [8]: 1.4 L/kg |

| Compound | Ki [1] [nM] | EC50 [2] [nM] | other results |
| --- | --- | --- | --- |
| CCCCCCCC(=O)OC[C@H](NC(=O)CNC(=O)[C@@H](N)CCCNC(=N)N)C(=O)N[C@@H](CO)C(=O)N[C@@H](Cc1ccccc1)C(=O)N[C@@H](CC(C)C)C(=O)N[C@@H](CO)C(=O)N1CCC[C@H]1C(=O)N[C@@H](CCC(=O)O)C(=O)N[C@@H](Cc1cnc[nH]1)C(=O)N[C@@H](CCC(N)=O)C(=O)N[C@@H](CCCCN)C(=O)N[C@@H](C)C(=O)N[C@@H](CCC(N)=O)C(=O)N[C@@H](CCC(N)=O)C(=O)N[C@@H](CCCNC(=N)N)C(=O)N[C@@H](CCCCN)C(=O)N[C@@H](CCC(=O)O)C(=O)N[C@@H](CO)C(=O)N[C@@H](CCCCN)C(=O)N[C@@H](CCCCN)C(=O)N1CCC[C@H]1C(=O)N1CCC[C@H]1C(=O)N[C@@H](C)C(=O)N[C@@H](CCCCN)C(=O)N[C@@H](CC(C)C)C(=O)N[C@@H](CCC(N)=O)C(=O)N1CCC[C@H]1C(=O)O [GHRELIN] |  |  | Activity (Rattus norvegicus [6]): inactive; EC50 (Rattus norvegicus [13]): 0.04 mg/kg |
| CC[C@H](C)[C@@H]1NCCCc2ccccc2CCCCNC(=O)[C@@H](Cc2ccccc2)NC(=O)[C@@H](C)N(C)C1=O | 78 | 360 |  |
| CC[C@H](C)[C@@H]1NCCCc2ccccc2CCNC(=O)[C@@H](Cc2ccccc2)NC(=O)[C@@H](C)N(C)C1=O | 400 |  |  |
| CC[C@H](C)[C@@H]1NCCCC/C=C/CCNC(=O)[C@@H](Cc2ccccc2)NC(=O)[C@@H](C)N(C)C1=O (mixture of isomers) | 160 | 310 |  |
| CC[C@H]1NC(=O)[C@H]([C@@H](C)CC)NC[C@@H](C)Oc2ccccc2CCCNC(=O)[C@@H](Cc2ccccc2)NC1=O | 35 |  |  |
| CCC[C@H](NCCOc1ccccc1/C=C/CNC(C)=O)C(=O)N(C)CC(=O)N[C@H](Cc1ccccc1)C(N)=O | > 10000 |  |  |
| CCCC[C@H]1NC(=O)CN(C)C(=O)[C@H](CCC)NCCOc2ccccc2CCCNC1=O | 400 |  |  |
| CC[C@H](C)[C@@H]1NC[C@@H](C)Oc2ccccc2CCCNC(=O)[C@@H](Cc2ccc(F)cc2)NC(=O)[C@@H](C)N(C)C1=O | 32 |  | half-life [4]: 44 min; clearance [15]: 40 mL/min/kg; Vd [8]: 2.5 L/kg; solubility [16]: 100 µg/mL (≈ 180 µM) |
| C[C@@H]1C(=O)N[C@H](Cc2ccc(F)cc2)C(=O)NCCCc2ccccc2OC(C)(C)CN[C@@H](C2CC2)C(=O)N1C | 12 |  | Activity [17]: 40% |
| CCC[C@@H]1NCCOc2ccccc2CCCNC(=O)[C@@H](Cc2ccccc2)NC(=O)[C@H](C)N(C)C1=O | 580 |  |  |
| C[C@@H]1CN[C@@H](C2CCCCC2)C(=O)N(C)[C@H](C)C(=O)N[C@H](Cc2ccc(F)cc2)C(=O)NCCCc2ccccc2O1 | 0.38 | 49 | half-life [4]: 74 min; clearance [15]: 43 mL/min/kg; Vd [8]: 4.7 L/kg; solubility [16]: ≤ 10 µg/mL |
| C[C@@H]1CN[C@@H](C2CC2)C(=O)N(C)[C@H](C)C(=O)N[C@H](Cc2ccccc2)C(=O)NCCCc2ccccc2O1 | 34 |  | half-life [4]: 32 min; clearance [15]: 25 mL/min/kg; Vd [8]: 1.3 L/kg |
| CN1CC(=O)N[C@H](Cc2ccccc2)C(=O)NCCCc2ccccc2OCCN[C@@H](CCCCN)C1=O | 1100 |  |  |
| C[C@@H]1CN[C@@H](C2CC2)C(=O)N(C)[C@H](C)C(=O)N[C@H](Cc2ccc(F)cc2)C(=O)NCCCc2ccc(F)cc2O1 | 61 |  | half-life [4]: 66 min; clearance [15]: 9 mL/min/kg; Vd [8]: 0.9 L/kg; Cmax [9]: 750 nM; bioavailability [10]: 15%; AUC(0-inf) [12]: 2.08 µM·h; EC50 (Rattus norvegicus [13]): 1.38 mg/kg |
| C[C@@H]1C(=O)N[C@H](Cc2ccc(F)cc2)C(=O)NCCCc2ccccc2O[C@@H](C)CN[C@@H](C2CC2)C(=O)N1C | 56 | 26 |  |
| C[C@@H]1C(=O)N[C@H](Cc2ccccc2F)C(=O)NCCCc2ccccc2OCCN[C@@H](C2CC2)C(=O)N1C | 6.2 |  |  |
| CCC[C@@H]1NCCOc2ccccc2CCCNC(=O)[C@H](Cc2ccccc2)NC(=O)CN(C)C1=O | 380 |  |  |
| Cc1ccc(C[C@H]2NC(=O)[C@@H](C)N(C)C(=O)[C@H](C3CC3)NCCOc3ccccc3CCCNC2=O)cc1 | 5 | 8.2 |  |
| CC[C@H](C)[C@@H]1NCCOc2ccccc2CCCNC(=O)[C@@H](Cc2ccccc2)NC(=O)[C@@H](C)N(C)C1=O | 6.4 |  |  |
| C[C@@H]1C(=O)N[C@H](Cc2ccc(C(F)(F)F)cc2)C(=O)NCCCc2ccccc2OCCN[C@@H](C2CC2)C(=O)N1C | 7 | 11 |  |
| CC[C@H](C)[C@@H]1NCCOc2ccccc2CCCNC(=O)[C@@H](CCc2ccccc2)NC(=O)[C@@H](C)N(C)C1=O | 43 |  |  |
